Data as given in ChEMBL document CHEMBL1138529, “Efficacy, pharmacokinetics, and metabolism of tetrahydroquinoline inhibitors of Plasmodium falciparum protein farnesyltransferase” (Antimicrob Agents Chemother, 2007).

Key:
[1] = AUC in Sprague-Dawley rat at 50 mg/kg, po; format: ADME, organism-based; design: dose 50 mg/kg, route oral; conditions: plasma
Outline: (§1)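 Three female BALB/c mice (lines for mice, 8–10 weeks) or three female Sprague-Dawley rats (10–12 weeks) per group; 50 mg/kg oral gavage in 3% EtOH-7% Tween 80-90% normal saline. Plasma sampled at set times (tail bleed in mice, saphenous vein in rats), extracted with acetonitrile plus internal standard, quantified by LC/MS; AUC as mean of three animals.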

Mus musculus [2] = assay: Toxicity in BALB/c mouse at 50 mg/kg, po; format: organism-based; design: dose 50 mg/kg, route oral; conditions: in vivo
[3] = Cmax in Sprague-Dawley rat at 50 mg/kg, po; format: ADME, organism-based; design: dose 50 mg/kg, route oral; conditions: in vivo
Outline: (§2)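 50 mg/kg by oral gavage in 3% EtOH-7% Tween 80-90% normal saline to groups of three females (BALB/c mice, 8–10 weeks, tail bleed; Sprague-Dawley rats, 10–12 weeks, saphenous vein). Plasma extracted with acetonitrile/internal standard, LC/MS; means of three animals. Oral elimination half-life depends on absorption rate as well as elimination.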

[4] = Permeability from apical to basolateral side in human Caco-2 cells; format: ADME, cell-based; conditions: read-out: permeability
[5] = Inhibition of Plasmodium falciparum protein farnesyltransferase by SPA method
Rattus norvegicus [6] = assay: Toxicity in Sprague-Dawley rat at 50 mg/kg, po; format: organism-based; design: dose 50 mg/kg, route oral; conditions: in vivo
Outline: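 Female Sprague-Dawley rats, 10-12 weeks, three per group. 50 mg/kg oral gavage in 3% EtOH-7% Tween 80-90% normal saline. Saphenous vein plasma sampled over time, and animals observed for adverse reactions.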

Plasmodium falciparum = assay: Antiplasmodial activity against Plasmodium falciparum by [3H]hypoxanthine uptake; format: functional; conditions: read-out: ED50 (the source's name)
Outline: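 Asynchronous P. falciparum (3D7 or K1) in RPMI 1640 with 20% heat-inactivated human A+ plasma, 0.5% parasitemia and 0.5% hematocrit; compound serially diluted, top final 5 μM, 48 h at 37°C under 5% CO2/5% O2/90% N2, then [8-3H]hypoxanthine 0.3 μCi added for 24 h.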

[7] = Elimination half life in BALB/c mouse at 50 mg/kg, po; format: ADME, organism-based; design: dose 50 mg/kg, route oral; conditions: in vivo, read-out: beta t1/2; outline: as §2
[8] = Elimination half life in Sprague-Dawley rat at 50 mg/kg, po; format: ADME, organism-based; design: dose 50 mg/kg, route oral; conditions: in vivo, read-out: beta t1/2; outline: as §2
[9] = Metabolic stability in mouse liver microsomes; format: ADME, Microsome
Outline: (§3)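 Pooled female liver microsomes at 0.5 mg/ml in 0.1 M potassium phosphate pH 7.4, 3 mM MgCl2, 1 mM EDTA, with NADPH regenerating system (1 mM NADP+, 5 mM glucose-6-phosphate, 1 U/ml G6PDH). Preincubated 10 min at 37°C, then compound added to 1 μM final. Time points quenched with 3 volumes acetonitrile plus internal standard; parent quantified by LC/MS; half-life reported.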

[10] = AUC in BALB/c mouse at 50 mg/kg, po; format: ADME, organism-based; design: dose 50 mg/kg, route oral; conditions: plasma; outline: as §1
[11] = Cmax in BALB/c mouse at 50 mg/kg, po; format: ADME, organism-based; design: dose 50 mg/kg, route oral; conditions: in vivo; outline: as §2
[12] = Metabolic stability in rat liver microsomes; format: ADME, Microsome; outline: as §3
[13] = Drug metabolism in bile duct cannulated Sprague-Dawley rat assessed as radioactive drug recovery in feces at 35 mg/kg, po after 18 hrs; format: ADME, organism-based; design: dose 35 mg/kg, route oral; conditions: in vivo
Outline: (§4)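 Male bile-duct- and jugular-cannulated Sprague-Dawley rats (~350 g, three per compound) given 35 mg/kg 14C-labelled compound orally (80 μCi/kg) in 3% EtOH-7% Tween 80-90% saline. Urine, feces and bile collected for 18 h, cages washed with methanol-water, animals autopsied; radioactivity per matrix by liquid scintillation counting as mean % of dose.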

Blood [14] = assay: Drug level in bile duct cannulated Sprague-Dawley rat blood at 35 mg/kg, po after 2 hrs; format: ADME, organism-based; design: dose 35 mg/kg, route oral; conditions: in vivo
Outline: (§5)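 Male Sprague-Dawley rats (~350 g), jugular vein and bile duct cannulated, 1 week recovery; three per compound dosed by oral gavage with 35 mg/kg in 3% EtOH-7% Tween 80-90% normal saline plus 80 μCi/kg 14C tracer. Plasma and blood cells sampled over 18 h; radioactivity by liquid scintillation, reported as mean μg base equivalents/g.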

Blood [15] = assay: Drug level in bile duct cannulated Sprague-Dawley rat blood at 35 mg/kg, po after 0.5 hrs; format: ADME, organism-based; design: dose 35 mg/kg, route oral; conditions: in vivo; outline: as §5
Rattus norvegicus [16] = assay: Plasma concentration in bile duct cannulated Sprague-Dawley rat at 35 mg/kg, po after 0.5 hrs; format: ADME, organism-based; design: dose 35 mg/kg, route oral; conditions: in vivo
Outline: (§6)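 Male Sprague-Dawley rats, about 350 g, with jugular and bile-duct cannulae, allowed 1 week recovery; three per compound. Oral gavage 35 mg/kg in 3% EtOH-7% Tween 80-90% saline with 80 μCi/kg 14C tracer. Monitored 18 h. Plasma and blood-cell radioactivity measured by liquid scintillation counting and given as μg base equivalents/g.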

Blood [17] = assay: Drug level in bile duct cannulated Sprague-Dawley rat blood at 35 mg/kg, po after 4 hrs; format: ADME, organism-based; design: dose 35 mg/kg, route oral; conditions: in vivo; outline: as §5
Blood [18] = assay: Drug level in bile duct cannulated Sprague-Dawley rat blood at 35 mg/kg, po after 3 hrs; format: ADME, organism-based; design: dose 35 mg/kg, route oral; conditions: in vivo; outline: as §5
Rattus norvegicus [19] = assay: Plasma concentration in bile duct cannulated Sprague-Dawley rat at 35 mg/kg, po after 18 hrs; conditions: in vivo
Rattus norvegicus [20] = assay: Toxicity in bile duct cannulated Sprague-Dawley rat assessed as incidence of adverse events at 35 mg/kg, po after 18 hrs; format: organism-based; design: dose 35 mg/kg, route oral; conditions: in vivo; outline: as §6
Blood [21] = assay: Drug level in bile duct cannulated Sprague-Dawley rat blood at 35 mg/kg, po after 6 hrs; format: ADME, organism-based; design: dose 35 mg/kg, route oral; conditions: in vivo; outline: as §5
Rattus norvegicus [22] = assay: Plasma concentration in bile duct cannulated Sprague-Dawley rat at 35 mg/kg, po after 2 hrs; format: ADME, organism-based; design: dose 35 mg/kg, route oral; conditions: in vivo; outline: as §6
Blood [23] = assay: Drug level in bile duct cannulated Sprague-Dawley rat blood at 35 mg/kg, po after 18 hrs; format: ADME, organism-based; design: dose 35 mg/kg, route oral; conditions: in vivo; outline: as §5
Blood [24] = assay: Drug level in bile duct cannulated Sprague-Dawley rat blood at 35 mg/kg, po after 1 hr; format: ADME, organism-based; design: dose 35 mg/kg, route oral; conditions: in vivo; outline: as §5
Rattus norvegicus [25] = assay: Plasma concentration in bile duct cannulated Sprague-Dawley rat at 35 mg/kg, po after 3 hrs; format: ADME, organism-based; design: dose 35 mg/kg, route oral; conditions: in vivo; outline: as §6
Rattus norvegicus [26] = assay: Drug metabolism in bile duct cannulated Sprague-Dawley rat assessed as radioactive drug recovery at 35 mg/kg, po after 18 hrs; format: ADME, organism-based; design: dose 35 mg/kg, route oral; conditions: in vivo; outline: as §4
[27] = Drug metabolism in bile duct cannulated Sprague-Dawley rat assessed as radioactive drug recovery in gastrointestinal tract at 35 mg/kg, po after 18 hrs; format: ADME, organism-based; design: dose 35 mg/kg, route oral; conditions: in vivo; outline: as §4
Rattus norvegicus [28] = assay: Plasma concentration in bile duct cannulated Sprague-Dawley rat at 35 mg/kg, po after 1 hr; format: ADME, organism-based; design: dose 35 mg/kg, route oral; conditions: in vivo; outline: as §6
[29] = Drug metabolism in bile duct cannulated Sprague-Dawley rat assessed as radioactive drug recovery in urine at 35 mg/kg, po after 18 hrs; format: ADME, organism-based; design: dose 35 mg/kg, route oral; conditions: in vivo; outline: as §4
[30] = Drug metabolism in bile duct cannulated Sprague-Dawley rat assessed as radioactive drug recovery in bile at 35 mg/kg, po after 18 hrs; format: ADME, organism-based; design: dose 35 mg/kg, route oral; conditions: in vivo; outline: as §4
Mus musculus [31] = assay: Plasma concentration in BALB/c mouse at 50 mg/kg, po; format: ADME, organism-based; design: dose 50 mg/kg, route oral; conditions: in vivo
Outline: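 Female BALB/c mice, 8-10 weeks, three per group. Single 50 mg/kg oral gavage in 3% EtOH-7% Tween 80-90% normal saline. Plasma collected by tail bleed at set times, frozen at −20°C, acetonitrile-extracted with internal standard, quantified by LC/MS.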

[32] = Permeability from basolateral to apical side in human Caco-2 cells; format: ADME, cell-based; conditions: read-out: permeability
Outline: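 Caco-2 clone TC7 grown on laminin-coated porous inserts and used 19-21 days after seeding; integrity checked by TEER and [3H]mannitol flux. Monolayers equilibrated 30 min at 37°C in HBSS/5 mM HEPES pH 7.4. Compound at 50 μM final added to basolateral donor side. Apical receiver sampled at 60 min, 37°C with shaking; LC/MS; Papp calculated from 60-min concentrations.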

Row | SMILES | AUC [1] | Activity (Mus musculus [2]) | Cmax [3] | Papp A→B [4] | IC50 [5] | Activity (Rattus norvegicus [6]) | EC50 (Plasmodium falciparum) | half-life [7] | half-life [8] | half-life [9] | AUC [10] | Cmax [11] | half-life [12] | concentration (Mus musculus [31]) | Papp B→A [32] | further results
1 | Cn1cncc1CN1CC(N(CC2CCN(C(=O)OCc3ccccc3)CC2)S(=O)(=O)c2ccccn2)Cc2cc(C#N)ccc21 (stereo not drawn) | 10.9 µM·h | Non-toxic | 4.5 µM | 1 ×10⁻⁶ cm/s | 0.5 nM | Non-toxic | 16 nM | – | – | – | – | – | – | – | – | –
2 | CC(C)OC(=O)N1CCC(CN(C2Cc3cc(C#N)ccc3N(Cc3cncn3C)C2)S(=O)(=O)c2ccccn2)CC1 (stereo not drawn) | 10.9 µM·h | Non-toxic | 4.5 µM | 1 ×10⁻⁶ cm/s | 0.5 nM | Non-toxic | 16 nM | – | – | – | – | – | – | – | – | –
3 | Cn1cnc(S(=O)(=O)N(CC(=O)NC(C)(C)C)C2Cc3cc(-c4ccccc4)ccc3N(Cc3cncn3C)C2)c1 (stereo not drawn) | 13.5 µM·h | – | 4.1 µM | – | – | Non-toxic | – | 1.47 h | 1.77 h | 1.63 h | 15.7 µM·h | 5 µM | 2.75 h | – | – | –
4 | Cn1cncc1CN1CC(N(CCn2cccc2)S(=O)(=O)c2ccccn2)Cc2cc([14C]#N)ccc21 (stereo not drawn) | – | – | – | – | – | – | – | – | – | – | – | – | – | – | – | Drug uptake [13]: 33.7%; Drug uptake (Blood [14]): 0.344 ug base equiv/g; Drug uptake (Blood [15]): 0.566 ug base equiv/g; Cp (Rattus norvegicus [16]): 1.38 ug base equiv/g; Drug uptake (Blood [17]): 0.073 ug base equiv/g; Drug uptake (Blood [18]): 0.221 ug base equiv/g; Cp (Rattus norvegicus [19]): 0.351 ug base equiv/g; Activity (Rattus norvegicus [20]): Non-toxic; Drug uptake (Blood [21]): 0.063 ug base equiv/g; Cp (Rattus norvegicus [22]): 0.723 ug base equiv/g; Drug uptake (Blood [23]): 0.243 ug base equiv/g; Drug uptake (Blood [24]): 0.493 ug base equiv/g; Cp (Rattus norvegicus [25]): 0.237 ug base equiv/g; Drug uptake (Rattus norvegicus [26]): 104%; Drug uptake [27]: 40.3%; Cp (Rattus norvegicus [28]): 1.36 ug base equiv/g; Drug uptake [29]: 1.6%; Drug uptake [30]: 27.1%
5 | Cn1cnc(S(=O)(=O)N(Cc2ccccn2)C2Cc3cc(C#N)ccc3N(Cc3cncn3C)C2)c1 (stereo not drawn) | – | Non-toxic | – | 0.2 ×10⁻⁶ cm/s | – | – | – | – | – | – | – | – | – | 1 µM | 23.9 ×10⁻⁶ cm/s | –
6 | Cn1cncc1CN1CC(N(CCn2cccc2)S(=O)(=O)c2ccccn2)Cc2cc(C#N)ccc21 (stereo not drawn) | 11.6 µM·h | Non-toxic | 5.4 µM | 12.4 ×10⁻⁶ cm/s | – | Non-toxic | – | 0.667 h | 1.03 h | 0.0817 h | 15.9 µM·h | 13.5 µM | 0.173 h | 13.6 µM | 45.5 ×10⁻⁶ cm/s | –
